Source: ChEMBL document CHEMBL4265879, “Novel, potent, selective and brain penetrant vasopressin 1b receptor antagonists” (Bioorg Med Chem Lett, 2018)

Tests used:
Homo sapiens [1] = species: Homo sapiens; test: Selectivity index, ratio of Ki for human vasopressin V1a receptor to Ki for human vasopressin V1b receptor
Summary of the method: (§1)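 Selectivity was calculated from human receptor Ki values as Ki hOT/Ki hV1b or Ki hV1a/Ki hV1b. Each Ki is the mean of at least two experiments (MSR 2.8).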

[2] = Intrinsic clearance in rat liver microsomes; format: ADME, microsome; details: read-out: CLH
Summary of the method: (§2)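 Intrinsic clearance was measured in human and rat liver microsomes, in µL/min/mg. Values are means of at least two experiments.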

Vasopressin V1b receptor = target: T1, Vasopressin V1b receptor (Homo sapiens, UniProt P47901); test: Displacement of [3H]AVP from human vasopressin V1b receptor expressed in CHO cell membranes after 60 mins by TopCount microplate scintillation counting method
T1 sequence (P47901 whole entry): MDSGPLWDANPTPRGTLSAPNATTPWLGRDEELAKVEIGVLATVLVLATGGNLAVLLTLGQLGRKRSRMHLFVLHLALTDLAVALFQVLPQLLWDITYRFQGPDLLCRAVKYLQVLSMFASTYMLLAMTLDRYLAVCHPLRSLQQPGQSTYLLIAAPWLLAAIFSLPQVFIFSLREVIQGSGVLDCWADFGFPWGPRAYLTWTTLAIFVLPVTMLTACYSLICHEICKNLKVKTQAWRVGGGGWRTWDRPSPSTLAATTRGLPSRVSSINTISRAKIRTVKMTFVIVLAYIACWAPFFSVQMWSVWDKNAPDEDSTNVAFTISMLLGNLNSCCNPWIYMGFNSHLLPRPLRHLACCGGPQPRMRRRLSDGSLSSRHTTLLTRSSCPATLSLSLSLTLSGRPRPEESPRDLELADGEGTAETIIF

[3] = Intrinsic clearance in human liver microsomes; format: ADME, microsome; details: read-out: CLH; summary of the method: as §2
[4] = Clearance in rat plasma at 2 mg/kg, iv; format: ADME, organism-based
Summary of the method: (§3)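 Rat PK after a 2 mg/kg intravenous dose. Plasma clearance (L/h/kg), terminal half-life (h) and steady-state volume of distribution (L/kg) were derived.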

[5] = Oral bioavailability in rat at 10 mg/kg; format: ADME, organism-based; details: in vivo
Summary of the method: (§4)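 Rat oral dosing, at 10 or 5 mg/kg depending on compound. Oral bioavailability (%) was calculated.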

[6] = Volume of distribution at steady state in rat at 2 mg/kg, iv; format: ADME, organism-based; details: in vivo, read-out: Vdss; summary of the method: as §3
[7] = Ratio of AUC in rat brain to plasma at 10 mg/kg, ip measured after 8 hrs; format: ADME, organism-based; details: read-out: Ratio AUC
Summary of the method: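 Rats were dosed 10 mg/kg intraperitoneally. Brain and plasma AUC were taken over an 8 h period, and the brain:plasma ratio was calculated from them.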

Homo sapiens [8] = species: Homo sapiens; test: Selectivity index, ratio of Ki for human oxytocin receptor to Ki for human vasopressin V1b receptor; summary of the method: as §1
[9] = Elimination half life in rat at 2 mg/kg, iv; format: ADME, organism-based; details: in vivo, read-out: beta t1/2 (converted); summary of the method: as §3
Rattus norvegicus [10] = test: Antidepressant like activity in Sprague-Dawley rat assessed as climbing time at 3 mg/kg, ip administered at 24, 4 and 0.5 hrs prior to test by forced swimming test; format: functional
Summary of the method: (§5)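 Rat forced swim test. Drug given intraperitoneally at 3 mg/kg, dosed 24, 4 and 0.5 h before testing. Floating, swimming and climbing times were scored. Nomifensine served as positive control. Data reported as mean ± SEM.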

Rattus norvegicus [11] = test: Antidepressant like activity in Sprague-Dawley rat assessed as swimming time at 3 mg/kg, ip administered at 24, 4 and 0.5 hrs prior to test by forced swimming test; format: functional; summary of the method: as §5
Rattus norvegicus [12] = test: Antidepressant like activity in Sprague-Dawley rat assessed as floating time at 3 mg/kg, ip administered at 24, 4 and 0.5 hrs prior to test by forced swimming test; format: functional; summary of the method: as §5
Cytochrome P450 3A4 = Cytochrome P450 3A4 (Homo sapiens, UniProt P08684); test: Inhibition of CYP3A4 in human liver microsomes in presence of NADPH and Luciferin BE 50; format: ADME
Chain of Cytochrome P450 3A4 (P08684 whole entry): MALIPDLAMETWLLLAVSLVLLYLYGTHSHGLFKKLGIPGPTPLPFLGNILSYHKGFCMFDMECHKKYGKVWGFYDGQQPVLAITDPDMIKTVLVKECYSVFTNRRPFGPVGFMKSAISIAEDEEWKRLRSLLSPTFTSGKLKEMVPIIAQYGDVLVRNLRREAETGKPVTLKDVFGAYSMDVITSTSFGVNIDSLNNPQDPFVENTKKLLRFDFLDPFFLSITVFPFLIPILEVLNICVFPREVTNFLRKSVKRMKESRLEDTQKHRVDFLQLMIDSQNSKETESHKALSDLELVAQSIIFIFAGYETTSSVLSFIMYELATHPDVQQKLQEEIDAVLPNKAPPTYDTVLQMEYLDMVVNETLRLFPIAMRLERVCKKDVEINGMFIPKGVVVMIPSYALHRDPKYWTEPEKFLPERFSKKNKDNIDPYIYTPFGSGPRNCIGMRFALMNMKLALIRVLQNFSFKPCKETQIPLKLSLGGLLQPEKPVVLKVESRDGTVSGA
Summary of the method: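 CYP3A4 inhibition by co-incubation in human liver microsomes with NADPH and luciferin-BE substrate, with 0.03 mg/mL noted. Result expressed as IC50.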

[13] = Oral bioavailability in rat at 5 mg/kg; format: ADME, organism-based; details: in vivo; summary of the method: as §4

Row | Compound | Ratio Ki (Homo sapiens [1]) | microsomal CLint [2] [µL/min/mg] | Ki (Vasopressin V1b receptor) [nM] | microsomal CLint [3] [µL/min/mg] | Ratio Ki (Homo sapiens [8]) | also measured
1 | COc1ccc(S(=O)(=O)N2C(=O)C(c3cccnc3OC)(N3CCN(C)C(=O)[C@H]3C)c3cc(Cl)ccc32)c(OC)c1 (stereo not given in full) | 1 | 78 | 41 | 51 | – | –
2 | COc1ccccc1C1(N2CCN(c3cccnc3)CC2)C(=O)N(S(=O)(=O)c2cccc3cccnc23)c2ccc(Cl)cc21 (stereo not given) | 3 | 359 | 8 | 360 | 10 | –
3 | COc1ccc(S(=O)(=O)N2C(=O)C(c3ccccc3OC)(N3CCN(c4cccnc4)CC3)c3cc(Cl)ccc32)c(OC)c1 (stereo not given) | 0.8 | 348 | 18 | 41 | 0.9 | –
4 | COc1ncccc1C1(N2CCN(c3cccnc3)CC2)C(=O)N(S(=O)(=O)c2cccc3cccnc23)c2ccc(C#N)cc21 (stereo not given) | 0.9 | 113 | 30.2 | 326 | 3 | –
5 | COc1ccc(S(=O)(=O)N2C(=O)C(c3ccccc3OC)(N3CCN(c4cccnc4)CC3)c3cc(Cl)ccc32)cc1 (stereo not given) | – | – | 104 | – | – | –
6 | COc1ccc(S(=O)(=O)N2C(=O)C(c3cccnc3OC)(N3CCN(c4cccnc4)CC3)c3cc(Cl)ccc32)c(OC)c1 (stereo not given) | 0.1 | 84 | 45 | 19 | – | –
7 | COc1ccc(S(=O)(=O)N2C(=O)C(c3ccccc3OC)(N3CCN(c4ccncc4)CC3)c3cc(C#N)ccc32)c(OC)c1 (stereo not given) | – | 296 | 58.5 | 43 | – | –
8 | COc1ccccc1C1(N2CCN(c3cccnc3)CC2)C(=O)N(S(=O)(=O)c2ccccc2OC)c2ccc(Cl)cc21 (stereo not given) | – | 442 | 47 | 93 | – | –
9 | COc1ccccc1C1(N2CCN(c3cccnc3)CC2)C(=O)N(S(=O)(=O)c2ccccc2)c2ccc(Cl)cc21 (stereo not given) | – | – | 233 | – | – | –
10 | COc1ccc(S(=O)(=O)N2C(=O)C(c3cccnc3OC)(N3CCNC(=O)C3)c3cc(Cl)ccc32)c(OC)c1 (stereo not given) | – | – | 1340 | – | – | –
11 | COc1ccc(S(=O)(=O)N2C(=O)C(c3cccnc3OC)(N3CCN(c4cccnc4)C(=O)C3)c3cc(Cl)ccc32)c(OC)c1 (stereo not given) | 1 | 291 | 82 | 196 | – | –
12 | COc1ncccc1C1(N2CCN(c3cccnc3)CC2)C(=O)N(S(=O)(=O)c2cccc3cccnc23)c2ccc(Cl)cc21 (stereo not given) | 0.5 | 156 | 15.2 | 554 | 2 | –
13 | COc1ccc(S(=O)(=O)N2C(=O)C(c3cccnc3OC)(N3CCN(C)C(=O)C3)c3cc(Cl)ccc32)c(OC)c1 (stereo not given) | – | 113 | 192 | 99 | – | –
14 | COc1ccc(S(=O)(=O)N2C(=O)C(c3cc(OC)ccc3OC)(N3CCN(c4ccncc4)CC3)c3cc(C#N)ccc32)c(OC)c1 (stereo not given) | 2 | 58 | 13 | 50 | 2 | –

Now from value to compound, other results behind:

Row | Ratio Ki (Homo sapiens [1]) | microsomal CLint [2] [µL/min/mg] | Ki (Vasopressin V1b receptor) [nM] | microsomal CLint [3] [µL/min/mg] | Ratio Ki (Homo sapiens [8]) | Compound | also measured
15 | 21 | 41 | 21 | 23 | 6 | CCOc1ccc(OC)cc1C1(N2CCN(c3ccncc3)CC2)C(=O)N(S(=O)(=O)c2ccc(OC)cc2OC)c2ccc(C#N)cc21 (stereo not given) | clearance [4]: 11.7 mL/min/kg; bioavailability [5]: 22%; Vd [6]: 2.9 L/kg; Kp at 8 h [7]: 1.1; half-life [9]: 3.4 h
16 | 79 | 210 | 5 | 170 | 34 | CCOc1ccc(OC)cc1C1(N2CCN(c3ccncc3)CC2)C(=O)N(S(=O)(=O)c2cccc3cccnc23)c2ccc(C#N)cc21 (stereo not given) | clearance [4]: 46.7 mL/min/kg; bioavailability [5]: 18%; Time (Rattus norvegicus [10]): 125.69 s; Vd [6]: 10 L/kg; Time (Rattus norvegicus [11]): 12.46 s; Kp at 8 h [7]: 1.4; Time (Rattus norvegicus [12]): 159.15 s; half-life [9]: 2.4 h
17 | 34 | 34 | 10 | 63 | 3 | CCOc1cc(OC)ccc1C1(N2CCN(c3ccncc3)CC2)C(=O)N(S(=O)(=O)c2ccc(OC)cc2OC)c2ccc(C#N)cc21 (stereo not given) | –
18 | – | 118 | 32 | 93 | 15 | CCOc1ccc(OC)cc1C1(N2CCN(c3ccncc3)CC2)C(=O)N(S(=O)(=O)c2ccc(OC)cc2)c2ccc(C#N)cc21 (stereo not given) | –
19 | 84 | 15 | 2 | 33 | 4 | CCOc1ccc(OC)cc1C1(N2CCN(c3ccncc3)CC2)C(=O)N(S(=O)(=O)c2ccc(OC)c3cccnc23)c2ccc(C#N)cc21 (stereo not given) | –
20 | 78 | – | – | – | 65 | CCOc1nc(Cl)ccc1C1(N2CCN(c3ccnc(C)c3)CC2)C(=O)N(S(=O)(=O)c2ccc(OC)cn2)c2ccc(C#N)cc21 (single isomer, unassigned; (+)) [listing 1 of 2 here] | –
21 | – | 22 | 0.9 | 7 | – | CCOc1nc(Cl)ccc1C1(N2CCN(c3ccnc(C)c3)CC2)C(=O)N(S(=O)(=O)c2ccc(OC)cn2)c2ccc(C#N)cc21 (single isomer, unassigned; (+)) [listing 2 of 2 here] | clearance [4]: 15 mL/min/kg; Vd [6]: 12 L/kg; IC50 (Cytochrome P450 3A4): 2000 nM; Kp at 8 h [7]: 1; bioavailability [13]: 37%; half-life [9]: > 6 h
22 | – | – | 1.3 | – | – | CCOc1nc(Cl)ccc1C1(N2CCN(c3ccnc(C)c3)CC2)C(=O)N(S(=O)(=O)c2ccc(OC)cn2)c2ccc(C#N)cc21 (racemic) [listing 1 of 2 here] | IC50 (Cytochrome P450 3A4): 1200 nM
23 | 39 | 119 | 9 | 131 | 21 | CCOc1ccc(OC)cc1C1(N2CCN(c3ccncc3)CC2)C(=O)N(S(=O)(=O)c2ccc(F)c3cccnc23)c2ccc(C#N)cc21 (stereo not given) | –
24 | 325 | 63 | 1.1 | 39 | 201 | CCOc1nc(Cl)ccc1C1(N2CCN(c3ccncc3)CC2)C(=O)N(S(=O)(=O)c2ccc(OC)cn2)c2ccc(C#N)cc21 (stereo not given) | IC50 (Cytochrome P450 3A4): 100 nM
25 | – | 168 | 84 | 77 | – | CCOc1ncccc1C1(N2CCN(c3ccncc3)CC2)C(=O)N(S(=O)(=O)c2ccc(OC)cc2OC)c2ccc(C#N)cc21 (stereo not given) | –
26 | 216 | 290 | 2 | 45 | 230 | CCOc1ccc(OC)cc1C1(N2CCN(c3ccncc3)CC2)C(=O)N(S(=O)(=O)c2ccc(OC)cn2)c2ccc(C#N)cc21 (stereo not given) | –
27 | – | – | 45 | 23 | – | CCOc1nc(Cl)ccc1C1(N2CCN(c3ccncc3)CC2)C(=O)N(S(=O)(=O)c2ccc(OC)cc2OC)c2ccc(C#N)cc21 (stereo not given) | –
28 | – | 83 | 36 | 43 | – | CCOc1ccccc1C1(N2CCN(c3ccncc3)CC2)C(=O)N(S(=O)(=O)c2ccc(OC)cc2OC)c2ccc(C#N)cc21 (stereo not given) | –
29 | 125 | – | – | – | 69 | CCOc1nc(Cl)ccc1C1(N2CCN(c3ccnc(C)c3)CC2)C(=O)N(S(=O)(=O)c2ccc(OC)cn2)c2ccc(C#N)cc21 (racemic) [listing 2 of 2 here] | –
